Calls of active or inactive are those of the source. The calls are words filed in the database; no cut-off is given here.
Legend:
[1] = target: Gamma-aminobutyric acid receptor subunit alpha-6 (Rattus norvegicus) (UniProt P30191); assay: Displacement of [3H]Muscimol from GABAAalpha6 receptor in Sprague-Dawley rat brain cerebellum membrane at 1 mM; type: tissue-based
How it was run: (§1)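 Well-washed membranes from adult male Sprague-Dawley rat cortex or cerebellum (50–200 μg protein). Incubated 60 min on ice in 50 mM Tris/citrate, pH 7.3, with 6 nM [3H]muscimol and test compound. […] Filtered and counted by scintillation. IC50 and pseudo-Hill coefficient obtained by nonlinear regression.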

[2] = species on record: Rattus norvegicus; assay: Displacement of [3H]Muscimol from GABAA alpha-1-alpha-5 receptor in Sprague-Dawley rat brain cortex membrane at 100 uM; how it was run: as §1
[3] = species on record: Rattus norvegicus; assay: Displacement of [3H]Muscimol from GABAA alpha-1-alpha-5 receptor in Sprague-Dawley rat brain cortex membrane at 1 mM; how it was run: as §1
[4] = target: Gamma-aminobutyric acid receptor subunit alpha-6 (Rattus norvegicus) (UniProt P30191); assay: Displacement of [3H]Muscimol from GABAAalpha6 receptor in Sprague-Dawley rat brain cerebellum membrane at 100 uM; type: tissue-based; how it was run: as §1
[5] = (§2) Displacement of [3H]Muscimol from GABAA alpha-1-alpha-5 receptor in Sprague-Dawley rat brain cortex membrane; how it was run: as §1
[6] = species on record: Rattus norvegicus; assay: as §2; how it was run: as §1
[7] = target: Gamma-aminobutyric acid receptor subunit alpha-6 (Rattus norvegicus) (UniProt P30191); assay: (§3) Displacement of [3H]Muscimol from GABAAalpha6 receptor in Sprague-Dawley rat brain cerebellum membrane; type: tissue-based; how it was run: as §1
[8] = target: Gamma-aminobutyric acid receptor subunit alpha-6 (Rattus norvegicus, UniProt P30191); assay: as §3; type: tissue-based; how it was run: as §1
Gamma-aminobutyric acid receptor subunit alpha-6, sequence (P30191 whole entry): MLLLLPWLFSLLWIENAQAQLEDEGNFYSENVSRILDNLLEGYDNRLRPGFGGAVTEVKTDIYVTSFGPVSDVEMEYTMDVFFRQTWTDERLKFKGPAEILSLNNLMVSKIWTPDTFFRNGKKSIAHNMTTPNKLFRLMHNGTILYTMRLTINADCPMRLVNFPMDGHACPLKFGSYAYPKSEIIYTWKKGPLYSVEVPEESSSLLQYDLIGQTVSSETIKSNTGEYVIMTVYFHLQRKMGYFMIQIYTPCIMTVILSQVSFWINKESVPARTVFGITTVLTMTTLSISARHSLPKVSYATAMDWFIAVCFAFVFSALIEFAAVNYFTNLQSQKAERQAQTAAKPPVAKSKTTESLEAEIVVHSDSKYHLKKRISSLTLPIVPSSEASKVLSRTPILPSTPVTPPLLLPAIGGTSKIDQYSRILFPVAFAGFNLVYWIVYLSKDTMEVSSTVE

[9] = target: Gamma-aminobutyric acid receptor subunit alpha-6 (Rattus norvegicus) (UniProt P30191); assay: Intrinsic activity at recombinant rat GABAA alpha-6-beta-3-gamma-2 receptor expressed in HEK293 cells assessed as induction of current at 1 mM by whole-cell patch-clamp technique relative to GABA; type: cell-based
How it was run: (§4)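 Rat αiβ3γ2S receptors transiently expressed in HEK293 cells, with EGFP marking transfected cells, recorded 2 days after transfection. Whole-cell patch clamp in HEPES saline, pH 7.35. Drug applied alone at 1, 10, 100 and 1000 μM. […] Data from at least four cells.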

[10] = target: GABA A receptor alpha-5/beta-3/gamma-2 (Rattus norvegicus) (UniProt P18508+P19969+P63079); assay: Intrinsic activity at recombinant rat GABAA alpha-5-beta-3-gamma-2 receptor expressed in HEK293 cells assessed as induction of current at 1 mM by whole-cell patch-clamp technique relative to GABA; type: cell-based; how it was run: as §4
[11] = target: Gamma-aminobutyric acid receptor subunit alpha-4 (Rattus norvegicus) (UniProt P28471); assay: Intrinsic activity at recombinant rat GABAA alpha-4-beta-3-gamma-2 receptor expressed in HEK293 cells assessed as induction of current at 1 mM by whole-cell patch-clamp technique relative to GABA; type: cell-based; how it was run: as §4
Gamma-aminobutyric acid receptor subunit alpha-4 (Rattus norvegicus), sequence (P28471 whole entry): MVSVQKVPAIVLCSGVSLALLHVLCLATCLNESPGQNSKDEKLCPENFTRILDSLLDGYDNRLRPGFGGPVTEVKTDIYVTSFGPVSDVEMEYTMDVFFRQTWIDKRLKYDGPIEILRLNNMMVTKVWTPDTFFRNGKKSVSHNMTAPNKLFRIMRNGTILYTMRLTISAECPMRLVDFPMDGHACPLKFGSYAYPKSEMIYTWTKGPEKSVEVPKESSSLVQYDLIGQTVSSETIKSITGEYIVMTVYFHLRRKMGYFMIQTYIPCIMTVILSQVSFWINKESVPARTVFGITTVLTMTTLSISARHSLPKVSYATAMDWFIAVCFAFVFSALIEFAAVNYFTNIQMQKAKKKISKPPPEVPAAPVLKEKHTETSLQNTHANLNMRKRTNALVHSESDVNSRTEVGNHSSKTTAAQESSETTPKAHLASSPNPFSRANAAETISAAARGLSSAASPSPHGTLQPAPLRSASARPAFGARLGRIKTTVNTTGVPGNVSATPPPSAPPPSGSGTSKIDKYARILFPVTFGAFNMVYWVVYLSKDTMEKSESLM

[12] = target: GABA-A receptor; alpha-1/beta-2/gamma-2 (Rattus norvegicus) (UniProt P18508+P62813+P63138); assay: Intrinsic activity at recombinant rat GABAA alpha-1-beta-3-gamma-2 receptor expressed in HEK293 cells assessed as induction of current at 1 mM by whole-cell patch-clamp technique relative to GABA; type: cell-based; how it was run: as §4
[13] = target: T1, GABA A receptor alpha-2/beta-2/gamma-2 (Rattus norvegicus) (UniProt P18508+P23576+P63138); assay: Intrinsic activity at recombinant rat GABAA alpha-2-beta-3-gamma-2 receptor expressed in HEK293 cells assessed as induction of current at 1 mM by whole-cell patch-clamp technique relative to GABA; type: cell-based; how it was run: as §4
[14] = target: Gamma-aminobutyric acid receptor subunit alpha-3 (Rattus norvegicus) (UniProt P20236); assay: Intrinsic activity at recombinant rat GABAA alpha-3-beta-3-gamma-2 receptor expressed in HEK293 cells assessed as induction of current at 1 mM by whole-cell patch-clamp technique relative to GABA; type: cell-based; how it was run: as §4
Gamma-aminobutyric acid receptor subunit alpha-3 (Rattus norvegicus), sequence (P20236 whole entry): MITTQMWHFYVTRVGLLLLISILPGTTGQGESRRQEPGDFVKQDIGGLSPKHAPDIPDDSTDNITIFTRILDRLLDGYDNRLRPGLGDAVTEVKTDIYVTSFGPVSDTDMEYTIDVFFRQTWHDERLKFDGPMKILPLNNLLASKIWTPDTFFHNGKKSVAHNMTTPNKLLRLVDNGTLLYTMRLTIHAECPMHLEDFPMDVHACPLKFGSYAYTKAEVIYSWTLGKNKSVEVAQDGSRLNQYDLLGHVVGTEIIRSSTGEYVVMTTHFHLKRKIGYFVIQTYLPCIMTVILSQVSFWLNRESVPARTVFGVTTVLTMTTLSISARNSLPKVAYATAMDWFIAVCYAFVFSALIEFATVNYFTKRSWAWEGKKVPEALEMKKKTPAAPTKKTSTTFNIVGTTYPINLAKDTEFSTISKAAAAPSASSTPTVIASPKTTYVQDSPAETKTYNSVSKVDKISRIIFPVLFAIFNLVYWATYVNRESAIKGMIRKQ

[15] = target: Gamma-aminobutyric acid receptor subunit alpha-6 (Rattus norvegicus) (UniProt P30191); assay: Antagonist activity at recombinant rat GABAA alpha-6-beta-3-gamma-2 receptor expressed in HEK293 cells assessed as inhibition of GABA-induced current at 1 mM by whole-cell patch-clamp technique; type: functional, cell-based; design: scale not given: the % may be the effect or the level left
How it was run: (§5)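 HEK293 cells transiently transfected by calcium phosphate with rat αi, β3, γ2S and EGFP cDNAs, recorded 2 days later. Whole-cell patch clamp in HEPES saline, pH 7.35. […] Response expressed relative to the GABA-alone current. Data from at least four cells.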

[16] = target: T1, GABA A receptor alpha-2/beta-2/gamma-2 (Rattus norvegicus); assay: Antagonist activity at recombinant rat GABAA alpha-2-beta-3-gamma-2 receptor expressed in HEK293 cells assessed as inhibition of GABA-induced current at 1 mM by whole-cell patch-clamp technique; type: functional, cell-based; design: scale not given: the % may be the effect or the level left; how it was run: as §5
[17] = target: Gamma-aminobutyric acid receptor subunit alpha-4 (Rattus norvegicus) (UniProt P28471); assay: Antagonist activity at recombinant rat GABAA alpha-4-beta-3-gamma-2 receptor expressed in HEK293 cells assessed as inhibition of GABA-induced current at 1 mM by whole-cell patch-clamp technique; type: functional, cell-based; design: scale not given: the % may be the effect or the level left; how it was run: as §5
[18] = system: Oocyte; assay: Activity at rat GABAA alpha-1R66C-beta-2 receptor mutant expressed in Xenopus laevis oocytes assessed as inhibition of GABA-induced current at -60 mV by Two-Electrode voltage clamp method; type: cell-based
[19] = system: Oocyte; assay: Activity at rat GABAA alpha-1T129C-beta-2 receptor mutant expressed in Xenopus laevis oocytes assessed as inhibition of GABA-induced current at -60 mV by Two-Electrode voltage clamp method; type: cell-based

Gamma-aminobutyric acid receptor subunit alpha-6 (Rattus norvegicus), sequence (P30191 whole entry): as the sequence (P30191 whole entry) above

Compound | inhibition [1] [%] | inhibition [2] [%] | inhibition [3] [%] | inhibition [4] [%] | also measured
Cc1nnc(C2CCNCC2)o1 | 91 | 48 | 87 | 56 | IC50 [5]: 109 µM; logIC50 [6]: 2.04; logIC50 [7]: 1.88; IC50 [8]: 76 µM; Activity [9]: 29%; Activity [10]: < 10%; Activity [11]: < 10%; Activity [12]: < 10%; Activity [13]: < 10%; Activity [14]: < 10%
Oc1nnc([C@@H]2CCCN2)o1 | 13 | 5 | 10 | 8 | –
NCc1nnc(O)n1Cc1ccccc1 | 2 | 4 | 11 | 1 | –
NCc1nnc(S)n1Cc1ccccc1 | – | – | – | – | Activity [1]: inactive; Activity [2]: inactive; Activity [3]: inactive; Activity [4]: inactive
Sc1nnc(C2CCCNC2)o1 (stereo not given) | 42 | 12 | 51 | 15 | –
C[C@@H](N)c1nnc(O)o1 | 34 | 26 | 16 | 13 | –
CN1CCC(c2nnc(O)o2)CC1 | 26 | 4 | 27 | 6 | –
Sc1nnc([C@@H]2CCCN2)o1 | 31 | 21 | 36 | -2 | –
NCCc1nnc(S)o1 | 67 | 9 | 61 | 23 | –
Oc1nnc(C2CCCNC2)o1 (stereo not given) | 10 | 1 | 24 | 9 | –
CN(C)Cc1nnc(O)o1 | 26 | 3 | 27 | 5 | –
Oc1nnc(C2CCNCC2)o1 | 77 | 38 | 79 | 38 | IC50 [5]: 183 µM; logIC50 [6]: 2.26; logIC50 [7]: 2.09; IC50 [8]: 123 µM; Activity [15]: 41%; Activity [16]: 42%; Activity [17]: 52%; Activity [10]: 34%; Activity [13]: 17%; Activity [14]: 18%
CN1CCC(c2nnc(S)o2)CC1 | 27 | 6 | 48 | 8 | –
Cc1nnc(S)o1 | -3 | 20 | 10 | -4 | –
Oc1nnc(C2CCCCC2)o1 | 1 | 18 | -2 | – | –
CN(C)Cc1nnc(S)o1 | 37 | 22 | 47 | 3 | –
Cc1nnc(O)o1 | 4 | 7 | 26 | 3 | –
CNCc1nnc(O)o1 | 64 | 14 | 58 | 22 | –
S=c1[nH]nc(C2CCCCC2)o1 | -3 | 10 | 18 | 0 | –
CNCc1nnc(S)o1 | 16 | 17 | 24 | 9 | –
NCc1nnc(S)o1 | 95 | 58 | 99 | 61 | IC50 [5]: 57 µM; logIC50 [6]: 1.76; logIC50 [7]: 1.69; IC50 [8]: 49 µM
CS(=O)(=S)OCCNC(=O)CCCC[C@@H]1SC[C@@H]2NC(=O)N[C@@H]21 (stereo not given in full) | – | – | – | – | inhibition [18]: 75%; inhibition [19]: 60%
c1ccc(CN2CCC(c3nnco3)CC2)cc1 | -5 | -5 | 1 | 1 | –
Sc1nnc(C2CCNCC2)n1Cc1ccccc1 | – | -6 | – | 13 | –
Oc1nnc(C2CCNCC2)n1Cc1ccccc1 | 52 | 18 | 56 | 14 | –
Oc1nnc(C2CCN(Cc3ccccc3)CC2)o1 | 30 | 12 | 50 | 7 | –
NCCc1nnc(O)o1 | 98 | 85 | 100 | 89 | IC50 [5]: 9.4 µM; logIC50 [6]: 0.971; logIC50 [7]: 0.868; IC50 [8]: 7.4 µM
Sc1nnc(C2CCN(Cc3ccccc3)CC2)o1 | 30 | 3 | 33 | 6 | –
